Data: ChEMBL document CHEMBL4613263, “Optimization of Tetrahydroindazoles as Inhibitors of Human Dihydroorotate Dehydrogenase and Evaluation of Their Activity and In Vitro Metabolic Stability” (J Med Chem, 2020)
The source made the active and inactive calls. The rule behind the calls is not given here.

Key:
[1] = target: T1, Dihydroorotate dehydrogenase (quinone), mitochondrial (Homo sapiens, UniProt Q02127); assay: Inhibition of DHODH in human ARN8 cells assessed as DNA damage by measuring Chk2 phosphorylation at Thr68 at 20 nM incubated for 24 hrs by Western blot analysis; format: cell-based
In short: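 ARN8 cells treated 24 h before lysis in LDS buffer and protein normalization. Western blot blocked in 5% BSA/TBS-T, primary antibody overnight at 4 °C, HRP secondary and ECL detection. Loading taken from stain-free total protein.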

[2] = target: T1, Dihydroorotate dehydrogenase (quinone), mitochondrial; assay: Inhibition of DHOH in human ARN8 cells assessed as gammaH2AX level at 20 nM incubated for 24 hrs treated with pan-capse inhibitor, Z-VAD-FMK for 4.5 hrs prior to harvesting by Western blot analysis; format: cell-based
In short: (§1)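 ARN8 cells treated 24 h at 20 nM, with 20 µM Z-VAD-FMK or vehicle added 4.5 h before harvest. Etoposide arm was 20 µM for 1 h alongside Z-VAD-FMK. Lysates normalized for protein and analysed by western blot for p53, p-Ser15 p53, γ-H2AX, H2AX and cleaved PARP (85 kDa) against stain-free total-protein loading.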

[3] = target: T1, Dihydroorotate dehydrogenase (quinone), mitochondrial; assay: Inhibition of […] in human ARN8 cells assessed as increase in Bax protein expression at 20 nM incubated for 24 hrs by Western blot analysis; format: cell-based
[4] = target: T1, Dihydroorotate dehydrogenase (quinone), mitochondrial; assay: Inhibition of DHOH in human ARN8 cells assessed as increase in caspase 3/7 activity at 20 nM incubated for 48 hrs by live cell imaging analysis; format: cell-based
In short: (§2)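 ARN8 cells seeded at 4×10^3 per well and left 24 h, then given 20 nM compound in medium containing 2 µM caspase-3/7 substrate and 0.3 µM YOYO-3 (0.2% DMSO). Where indicated, 100 µM uridine or 20 µM Z-VAD-FMK was added. Cells imaged every 2 h for 48.5 h in an IncuCyte. Positive-cell counts per mm² normalized to confluence %; mean ± SD of three technical replicates.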

[5] = target: T1, Dihydroorotate dehydrogenase (quinone), mitochondrial; assay: Inhibition of DHODH in human ARN8 cells assessed as activation of p53-dependent transcription at 0.05 to 10 uM incubated for 16 hrs in presence of 100 uM […], uridine by CPRG assay; format: cell-based
In short: (§3)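 ARN8 cells carrying the RGCΔFos-LacZ p53 reporter seeded at 2×10^4 per well and left 24 h, then treated 16 h (0.1% DMSO final, ±100 µM uridine). Cells washed, lysed and frozen at −20 °C for at least 2 h. β-galactosidase measured with CPRG substrate at pH 7.5, read at 590 nm after 24 h. Result is fold change vs DMSO; mean ± SD of three technical replicates.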

[6] = Antiproliferative activity against human ARN8 cells assessed as reduction in cell viability incubated for 72 hrs by SRB assay; format: functional, cell-based; settings: Homo sapiens, ARN8, 72 h; read-out: IC50
[7] = target: T1, Dihydroorotate dehydrogenase (quinone), mitochondrial; assay: Inhibition of DHOH in human ARN8 cells assessed as cleaved PARP level at 20 nM incubated for 24 hrs treated with pan-caspase inhibitor, Z-VAD-FMK for 4.5 hrs prior to harvesting by Western blot analysis; format: cell-based; in short: as §1
[8] = target: T1, Dihydroorotate dehydrogenase (quinone), mitochondrial; assay: Inhibition of DHODH in human ARN8 cells assessed as induction of DNA damage by measuring increase in p53 phosphorylation at Ser15 at 20 nM incubated for 24 hrs in presence of 100 uM […], uridine by Western blot analysis; format: cell-based
In short: (§4)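 ARN8 cells seeded at 15×10^4 per well and left 24 h. Treated 24 h at 20 nM, or with etoposide at 20 µM for 1 h, with 100 µM uridine where indicated. Lysates made in LDS buffer and protein-normalized, then run on 4–15% gels and transferred to PVDF. Phospho-proteins blocked in BSA, others in milk; primary antibodies overnight at 4 °C, ECL detection. Loading judged by stain-free total protein.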

[9] = target: T1, Dihydroorotate dehydrogenase (quinone), mitochondrial; assay: Inhibition of DHODH in human ARN8 cells assessed as activation of p53-dependent transcription at 0.05 to 10 uM incubated for 16 hrs by CPRG assay; format: cell-based; in short: as §3
[10] = organism: Homo sapiens; assay: Antiproliferative activity against human ARN8 cells assessed as reduction in cell viability at 0.005 to 10 uM incubated for 72 hrs in presence of 100 uM […], uridine by SRB assay; format: functional, cell-based
[11] = Metabolic stability in CD-1 mouse liver microsomes assessed as half life at 1 uM incubated for 60 mins by LC-MS/MS analysis; format: ADME, Microsome; settings: CD-1, mouse, liver microsomes
In short: (§5)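 Compound at 1 µM with 1.0 mg/mL human or mouse liver microsomes in 50 mM potassium phosphate pH 7.4, preincubated 5 min at 37 °C. Started with 1 mM NADPH (or blank buffer). Quenched with cold acetonitrile containing glipizide at 0, 5, 15, 30, 60 min. Parent loss tracked by LC-MS/MS in MRM mode; t½ = 0.693/k from slope of peak-area ratio versus time.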

[12] = target: T1, Dihydroorotate dehydrogenase (quinone), mitochondrial; assay: Inhibition of […] in human ARN8 cells assessed as decrease in Bcl2 protein expression at 20 nM incubated for 24 hrs in presence of pan-caspase inhibitor, Z-VAD-FMK by Western blot analysis; format: cell-based
[13] = target: T1, Dihydroorotate dehydrogenase (quinone), mitochondrial; assay: Inhibition of DHODH in human ARN8 cells assessed as increase in p53 level at 20 nM incubated for 24 hrs in presence of 100 uM […], uridine by Western blot analysis; format: cell-based; in short: as §4
[14] = target: T1, Dihydroorotate dehydrogenase (quinone), mitochondrial; assay: Inhibition of […] in human ARN8 cells assessed as increase in Bax protein expression at 20 nM incubated for 24 hrs in presence of pan-caspase inhibitor, Z-VAD-FMK by Western blot analysis; format: cell-based
[15] = target: T1, Dihydroorotate dehydrogenase (quinone), mitochondrial; assay: Inhibition of DHODH in human ARN8 cells assessed as induction of DNA damage by measuring increase in p53 phosphorylation at Ser15 at 20 nM incubated for 24 hrs by Western blot analysis; format: cell-based; in short: as §4
[16] = target: T1, Dihydroorotate dehydrogenase (quinone), mitochondrial; assay: Inhibition of recombinant human DHODH using dihydroorotic acid as substrate measured for 68 mins by DCIP based colorimetric assay
[17] = target: T1, Dihydroorotate dehydrogenase (quinone), mitochondrial; assay: Inhibition of DHOH in human ARN8 cells assessed as increase in YOYO3 positive cells at 20 nM incubated for 48 hrs in presence of pan-caspase inhibitor, Z-VAD-FMK measured every 2 hrs by YOYO-3 staining based live cell imaging analysis; in short: as §2
[18] = Cytotoxicity against human HNDF cells assessed as reduction in cell viability incubated for 72 hrs by SRB assay; format: cell-based; settings: Homo sapiens, 72 h; read-out: IC50
In short: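 Human normal dermal fibroblasts seeded at 15×10^2 per well and left 24 h, then exposed to compound for 72 h with 0.1% DMSO final. Cells fixed with TCA at 4 °C for 1 h, stained with SRB, solubilized in 10 mM Tris and read at 490 nm. Values normalized to DMSO control. Tabulated means come only from experiments where IC50 fell below 10 000 nM.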

[19] = target: T1, Dihydroorotate dehydrogenase (quinone), mitochondrial; assay: Inhibition of […] in human ARN8 cells assessed as decrease in Bcl2 protein expression at 20 nM incubated for 24 hrs by Western blot analysis; format: cell-based
[20] = target: T1, Dihydroorotate dehydrogenase (quinone), mitochondrial; assay: Inhibition of DHOH in human ARN8 cells assessed as increase in caspase 3/7 activity at 20 nM incubated for 48 hrs in presence of pan-caspase inhibitor, Z-VAD-FMK by live cell imaging analysis; format: cell-based; in short: as §2
[21] = Metabolic stability in human liver microsomes assessed as half life at 1 uM incubated for 60 mins by LC-MS/MS analysis; format: ADME, Microsome; settings: liver microsomes; in short: as §5

T1 sequence (Q02127 whole entry): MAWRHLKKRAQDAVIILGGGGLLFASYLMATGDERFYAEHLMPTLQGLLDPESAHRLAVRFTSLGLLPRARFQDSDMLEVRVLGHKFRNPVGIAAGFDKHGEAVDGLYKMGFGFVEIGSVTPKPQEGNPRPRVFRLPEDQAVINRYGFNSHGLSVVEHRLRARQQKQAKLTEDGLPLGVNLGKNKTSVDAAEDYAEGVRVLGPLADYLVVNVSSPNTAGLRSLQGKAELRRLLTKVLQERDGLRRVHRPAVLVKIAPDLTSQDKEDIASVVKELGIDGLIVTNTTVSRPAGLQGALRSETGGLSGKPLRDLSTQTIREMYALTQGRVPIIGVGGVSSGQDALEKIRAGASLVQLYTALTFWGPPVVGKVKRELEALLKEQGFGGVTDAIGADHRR

inhibition [2]: inactive | inhibition [3]: Active | inhibition [4]: Active | inhibition [5]: inactive | inhibition [7]: inactive | inhibition [9]: Active | half-life at 1 µM [11]: 36 min | inhibition [12]: Active | inhibition [13]: inactive | inhibition [14]: Active | IC50 [16]: < 5 nM | inhibition [17]: inactive | inhibition [19]: Active | inhibition [20]: inactive | half-life at 1 µM [21]: > 60 min
Compound: O=C(N[C@@H]1CCCc2c1cnn2-c1ccccc1F)c1ncn2c1CCCC2
inhibition [1]: inactive | IC50 [6]: 22 nM | inhibition [8]: inactive | Activity [10]: inactive | inhibition [15]: Active | IC50 [18]: > 10000 nM
